Data set [1] relates to SH-SY5Y. Description: Cytotoxicity against human SH-SY5Y cells assessed as reduction in cell viability up to 20 uM incubated for 24 hrs by MTT assay. Format: cell-based. The method in brief:
(§1)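 SH-SY5Y cells plated at 2.5×10^4 per well and exposed 24 h to 1–50 μM. MTT at 1 mg/mL in complete medium for 4 h, then SDS solubilisation for 24 h and absorbance read. Viability given as % of untreated control. Dunnett's test, n = 3.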
Background: Tetrazolium dyes change colour on reduction, which living cells bring about.

For data set [2], the system named is SH-SY5Y. The data set is described as follows: Cytoprotective activity in human SH-SY5Y cells assessed as increase in Nrf2 mRNA expression level at 10 uM incubated for 6 hrs by RT-PCR analysis. The class given is functional, cell-based. The procedure, abridged: (§2)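 SH-SY5Y cells in EMEM/F-12 (1:1) with 10% heat-inactivated FBS, 37 °C, 5% CO2, exposed 6 h to 10 μM compound, final DMSO <0.1%. Total RNA extracted and Nrf2 and HO-1 mRNA quantified by real-time RT-PCR with GAPDH as endogenous reference. Mean ± SEM, experiments repeated at least three times.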

For data set [3], the system named is SH-SY5Y. The data set is described as follows: Neuroprotective activity in human SH-SY5Y cells assessed as reduction in H2O2-induced intracellular ROS formation at 10 uM and measured for 30 to 300 mins by DCFH-DA staining based assay. The class given is functional, cell-based. The method in brief:
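SH-SY5Y cells loaded with 25 μM DCFH-DA for 45 min, then given 10 μM compound together with 300 μM H2O2. Fluorescence read at ex 485/em 530 nm over 30–300 min. Compared against H2O2 alone by Dunnett's test.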

The test system of data set [4] is SH-SY5Y. The data set is described as follows: Cytotoxicity against human SH-SY5Y cells assessed as reduction in cell viability up to 50 uM incubated for 24 hrs by MTT assay. The class given is cell-based. The method in brief:
as §1

Data set [5] has as its system SH-SY5Y. The data set is described as follows: Neuroprotective activity in human SH-SY5Y cells assessed as reduction in H2O2-induced intracellular ROS formation at 10 uM preincubated for 24 hrs followed H2O2 addition and measured after 10 to 90 mins by DCFH-DA staining based assay. The class given is functional, cell-based. The method in brief:
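SH-SY5Y cells pretreated 24 h with 10 μM compound, then loaded with 25 μM DCFH-DA for 45 min and challenged with 300 μM H2O2. Fluorescence (485/530 nm) followed from 10 to 90 min. Compared against H2O2 alone by Dunnett's test.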

The species named for data set [6] is Homo sapiens. Description: Activation of alpha secretase in human H4 cells harboring swedish mutant form of APP assessed as increase in sAPPalpha protein level at 10 uM incubated for 24 hrs by Western blot analysis.
The subject of data set [7] is SH-SY5Y. The data set is described as follows: Cytoprotective activity in human SH-SY5Y cells assessed as increase in HO1 mRNA expression level at 10 uM incubated for 6 hrs by RT-PCR analysis relative to control. The class given is functional. The method in brief: as §2
Data set [8] has as its system H4. The data set is described as follows: Effect on total intracellular APP in human H4 cells harboring swedish mutant form of APP assessed as change in full length APP protein level at 10 uM incubated for 24 hrs by Western blot analysis. The class given is cell-based. As to conditions: h4, 24 h. The method in brief: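 H4 cells bearing Swedish APP, kept in DMEM/10% FBS under hygromycin B and blasticidin S selection, treated 24 h with 10 μM. Lysates analysed by Western blot for full-length APP. Densitometry normalized to α-tubulin. One-way ANOVA with post-hoc test.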
(A western blot detects proteins with antibodies after separation by electrophoresis.)

The target of data set [9] is Glutamate NMDA receptor; GRIN1/GRIN2A (Homo sapiens, UniProt Q05586+Q12879). The data set is described as follows: Antagonist activity at GluN1a/GluN2A (unknown origin) expressed in Xenopus laevis oocytes at -60 mV holding potential by voltage clamp method. Format: cell-based. The method in brief: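 Rat-free detail absent; GluN1-1a/GluN2A cRNA (1:1 by weight) injected into defolliculated oocytes, kept 3–4 days at 18 °C in modified Barth's media. Two-electrode voltage clamp at -60 mV, perfusion with 96 mM NaCl, 2 mM KCl, 1.8 mM CaCl2, 10 mM HEPES pH 7.5. Currents evoked by 100 μM NMDA + 10 μM glycine; compound 0.01–100 μM added at steady state until new plateau; % control fit to Hill equation for IC50; ≥5 oocytes.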
Chain of Glutamate NMDA receptor; GRIN1/GRIN2A (Q12879 whole entry, other chains not shown, the tested form may be a part): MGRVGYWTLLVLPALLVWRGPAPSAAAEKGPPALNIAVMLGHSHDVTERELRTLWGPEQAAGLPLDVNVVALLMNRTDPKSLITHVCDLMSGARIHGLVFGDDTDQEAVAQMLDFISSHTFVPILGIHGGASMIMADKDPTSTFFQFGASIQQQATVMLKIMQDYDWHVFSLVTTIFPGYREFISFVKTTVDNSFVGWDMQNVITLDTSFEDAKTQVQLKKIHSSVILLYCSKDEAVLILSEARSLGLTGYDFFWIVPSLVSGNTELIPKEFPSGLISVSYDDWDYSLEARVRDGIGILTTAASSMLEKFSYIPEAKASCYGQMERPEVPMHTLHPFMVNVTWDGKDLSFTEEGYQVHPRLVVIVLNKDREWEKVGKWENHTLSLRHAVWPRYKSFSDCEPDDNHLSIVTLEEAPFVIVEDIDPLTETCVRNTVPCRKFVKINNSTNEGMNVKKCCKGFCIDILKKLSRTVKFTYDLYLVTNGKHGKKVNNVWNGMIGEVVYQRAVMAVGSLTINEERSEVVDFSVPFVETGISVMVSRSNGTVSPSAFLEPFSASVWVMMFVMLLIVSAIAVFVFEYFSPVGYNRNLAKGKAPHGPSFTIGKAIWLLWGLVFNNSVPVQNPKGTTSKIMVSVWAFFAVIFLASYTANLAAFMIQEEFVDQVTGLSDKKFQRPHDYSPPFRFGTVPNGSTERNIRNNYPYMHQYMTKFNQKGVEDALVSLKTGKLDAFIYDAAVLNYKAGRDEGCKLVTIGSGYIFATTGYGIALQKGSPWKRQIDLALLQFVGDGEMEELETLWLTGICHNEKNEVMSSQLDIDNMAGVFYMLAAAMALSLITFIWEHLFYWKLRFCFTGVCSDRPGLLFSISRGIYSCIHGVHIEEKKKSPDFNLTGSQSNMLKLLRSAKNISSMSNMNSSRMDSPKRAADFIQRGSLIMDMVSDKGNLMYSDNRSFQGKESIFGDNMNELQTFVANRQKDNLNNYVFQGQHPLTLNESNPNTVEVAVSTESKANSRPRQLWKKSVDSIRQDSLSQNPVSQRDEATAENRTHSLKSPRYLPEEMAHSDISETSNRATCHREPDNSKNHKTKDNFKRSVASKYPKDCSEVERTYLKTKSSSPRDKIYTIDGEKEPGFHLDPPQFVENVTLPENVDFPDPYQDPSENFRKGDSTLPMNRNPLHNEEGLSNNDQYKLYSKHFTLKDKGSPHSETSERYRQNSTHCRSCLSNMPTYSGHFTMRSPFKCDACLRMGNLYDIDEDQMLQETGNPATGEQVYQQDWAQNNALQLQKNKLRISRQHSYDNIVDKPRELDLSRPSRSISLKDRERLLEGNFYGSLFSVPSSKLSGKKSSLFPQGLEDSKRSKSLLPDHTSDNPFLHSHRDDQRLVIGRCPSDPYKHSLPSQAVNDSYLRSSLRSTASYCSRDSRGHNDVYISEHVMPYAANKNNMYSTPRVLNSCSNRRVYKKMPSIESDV

The test system of data set [10] is H4. Description: Cytotoxicity against human H4 cells harboring swedish mutant form of APP assessed as reduction in cell viability up to 20 uM incubated for 24 hrs by MTT assay. The class given is cell-based. As to conditions: h4, 24 h.
Data set [11] has as its system SH-SY5Y. The data set is described as follows: Cytoprotective activity in human SH-SY5Y cells assessed as increase in HO1 protein level incubated for 24 hrs by Western blot analysis. Format: functional, cell-based. The procedure, abridged: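 SH-SY5Y cells treated 24 h at 10 or 20 μM. Cells washed in ice-cold PBS, lysed in Tris/NaCl/EDTA/Triton buffer, equal protein run on reducing SDS-PAGE, blotted to PVDF. Probed with anti-HO-1 (1:1000), β-tubulin as loading control, ECL detection. Densitometry expressed as % of control ± SEM.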

The test system of data set [12] is SH-SY5Y. The data set is described as follows: Cytoprotective activity in human SH-SY5Y cells assessed as increase in HO1 protein level at 20 uM incubated for 24 hrs by Western blot analysis. Format: functional. The method in brief: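 SH-SY5Y human neuroblastoma cells (EMEM/Ham's F-12 with 10% heat-inactivated FBS, 37 °C, 5% CO2) treated 24 h at 10 or 20 μM, compound diluted from DMSO stock (final DMSO <0.1%). Whole-cell lysates in Tris/NaCl/EDTA/Triton buffer, SDS-PAGE and PVDF blot probed with anti-HO-1. Tubulin served as loading control, ECL detection, densitometry given as % of untreated control.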

Calls of active or inactive are those of the source. The rule behind the calls is not given here. Bounds are passed on as bounds.

On to `COc1cc(/C=C/C(=O)O)ccc1O` [FERULATE], for which the Activity entry in [1] and in data set [4] was “Non-Toxic” throughout. Further, the outcome in [2] and in data set [7] was inactive. Moreover, the result in data set [3] and in data set [5] was Active. Moreover, in data set [6], the activation result is “inactive”.

Usually IC50 stands for the concentration that gives 50% inhibition. A lower IC50 goes with greater potency in that assay. For `COc1cc(/C=C/C(=O)NCCCCNC23CC4CC(C)(CC(C)(C4)C2)C3)ccc1O`, the Activity entry in data set [1], in data set [8], in data set [10] and in [4] was “Non-Toxic” in each case. The IC50 in data set [9] turned out to be 23.9 µM. Also, the outcome in data set [2] and in data set [7] was inactive. Moreover, the result in data set [3] and in [5] was Active. The activation entry in data set [6] was “inactive”.

Compound `COc1cc(/C=C/C(=O)NCCCCNC(=O)C23CC4(C)CC(C)(CC(N)(C4)C2)C3)ccc1O` gave an IC50 in [9] of over 100 µM.

Take `COc1cc(/C=C/C(=O)NCCCNC(=O)C23CC4(C)CC(C)(CC(N)(C4)C2)C3)ccc1O`: the IC50 in data set [9] was over 100 µM.

As for `COc1cc(/C=C/C(=O)NCCCCCNC23CC4CC(C)(CC(C)(C4)C2)C3)ccc1O`, the Activity entry in data set [1], in data set [8] and in data set [10] was “Non-Toxic” each time. Moreover, half-maximal inhibition in [9] (IC50) required 14.1 µM. The outcome in [2] and in [7] was inactive. For the same compound, the result in data set [3] and in data set [5] was Active. The activation entry in [6] was “inactive”.

As to `COc1cc(/C=C/C(=O)NCCCCCCNC23CC4CC(C)(CC(C)(C4)C2)C3)ccc1O`, the Activity result was “Non-Toxic” in data set [1]; “Non-Toxic” in [8]; “Dose-dependent effect” in data set [11]; “Non-Toxic” in data set [10]; 150% in data set [7]. The compound further had an IC50 in [9] of 6.9 µM. For the same compound, the result in data set [2], in data set [3] and in data set [5] was Active. Further, the “fold change (FC)” value in data set [12] worked out at 2. In data set [6], the activation entry was “Active”.

Turning to `COc1cc(/C=C/C(=O)NCCNC(=O)C23CC4(C)CC(C)(CC(N)(C4)C2)C3)ccc1O`, the IC50 in data set [9] is over 100 µM.

For the compound `COc1cc(/C=C/C(=O)NCCCNC23CC4CC(C)(CC(C)(C4)C2)C3)ccc1O`, the IC50 in [9] was over 100 µM.
